The test system of series [1] is L5178Y. Description: Inhibitory activity against murine tumor cells (L5178Y/S). Type of series: functional, Mus musculus. The essentials: (§1)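 L5178Y murine leukemia cells, MTX-sensitive (S) and MTX-resistant (R), kept in log-phase growth at 37 °C in RPMI-1640 with 10% fetal calf serum and 1% penicillin-streptomycin. Doubling times were 11-12 h (S) and 15-18 h (R). Cells seeded at 4.0-6.0 × 10^4 cells/mL, duplicate wells, at least six concentrations, final DMSO <2%. Untreated and DMSO controls included; cells counted by Coulter counter.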

Series [2] relates to L5178Y. Description: Inhibitory activity against murine tumor cells (L5178Y/R). The format is functional, Mus musculus. The essentials:
as §1

For series [3], the system named is L5178Y. Description: Inhibitory action against murine tumor cells (L5178Y/R). The format is functional, Mus musculus. The essentials:
as §1

In series [4] the test system is L5178Y. As to the kind of experiment: Inhibitory action against murine tumor cells (L5178Y/S). Type of series: functional, Mus musculus. The essentials: as §1
The nature of series [5]: Partition coefficient (logP). The format is physicochemical. Particulars: octanol/water. The essentials: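 Octanol/water partitioning. The protonated form was partitioned between octanol and 0.1 N HCl. The neutral form was partitioned between octanol and 0.1 N NaOH.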

In the case of `Nc1ncc(Cc2cccc(C(F)(F)F)c2)c(N)n1`, the “Log 1/C” value is recorded as 5.63 in the series with L5178Y [1] and 4.37 in the series with L5178Y [2].

`CCCCOc1cccc(Cc2cnc(N)nc2N)c1`: the “Log 1/C” value in the series on L5178Y [1] is 5.74; in the series on L5178Y [2], 4.99.

On to `COCCOc1cccc(Cc2cnc(N)nc2N)c1`, for which the “Log 1/C” value is on record as 5.2 in the series with L5178Y [1] and 3.7 in the series with L5178Y [2].

Regarding `CC(=O)Nc1ccc(Cc2cnc(N)nc2N)cc1`, the “Log 1/C” value with L5178Y [1] amounted to 5.12; in the series with L5178Y [2], 3.23. The corresponding values for `Nc1ncc(Cc2ccc(OC(F)(F)F)cc2)c(N)n1` are 5.24 and 4.46. As for `Nc1ncc(Cc2cc(CO)cc(CO)c2)c(N)n1`, the entries for the “Log 1/C” value with L5178Y [1] and with L5178Y [2] were 3.79 and 2.49, respectively. In the case of `CCCCCCCCOc1cccc(Cc2cnc(N)nc2N)c1`, the “Log 1/C” value with L5178Y [1] came to 5.12; in the series with L5178Y [2], 4.92. For `Cc1cccc(Cc2cnc(N)nc2N)c1` the same measures were 5.5 and 4.15.

With `Nc1ncc(Cc2ccc(Br)cc2)c(N)n1`, the figures for the “Log 1/C” value in the series on L5178Y [1] and with L5178Y [2] were 5.38 and 3.98, respectively. For `COc1ccc(Cc2cnc(N)nc2N)cc1C(F)(F)F` the same measures were 5.85 and 4.39. As to `COCCOc1c(OC)cc(Cc2cnc(N)nc2N)cc1OC` [TETROXOPRIM], the figures for the “Log 1/C” value in the series with L5178Y [1] and with L5178Y [2] were 4.2 and 3.16, respectively. Consider `CCCCCCOc1ccc(Cc2cnc(N)nc2N)cc1`, for which the “Log 1/C” value with L5178Y [1] was 5.47; with L5178Y [2], 5.48.

For `Nc1ncc(Cc2cccc(Br)c2)c(N)n1`, the entries for the “Log 1/C” value in the series with L5178Y [1] and with L5178Y [2] were 5.52 and 4.12, respectively. In the case of `Nc1ncc(Cc2cccc(F)c2)c(N)n1`, the “Log 1/C” value was 5.27 with L5178Y [1] and 3.61 in the series with L5178Y [2]. With `CCCCCCCOc1ccc(Cc2cnc(N)nc2N)cc1`, the results for the “Log 1/C” value in the series on L5178Y [1] and in the series on L5178Y [2] were 5.13 and 5.67, respectively.

`CCCCCCCOc1cccc(Cc2cnc(N)nc2N)c1`: the “Log 1/C” value with L5178Y [1] came out at 5.1; with L5178Y [2], 4.61. Consider `Nc1ncc(Cc2cccc(I)c2)c(N)n1`, for which the “Log 1/C” value in the series on L5178Y [1] amounted to 5.86; in the series on L5178Y [2], 4.36. For `COCCOc1ccc(Cc2cnc(N)nc2N)cc1` the same measures were 4.77 and 3.08.

For the compound `Nc1ncc(Cc2ccc([N+](=O)[O-])cc2)c(N)n1`, the figures for the “Log 1/C” value with L5178Y [1] and in the series with L5178Y [2] were 5.18 and 3.67, respectively. `Cc1ccc(Cc2cnc(N)nc2N)cc1`: the “Log 1/C” value in the series on L5178Y [1] came out at 5.26; with L5178Y [2] it was 4.21. For `COc1cc(Cc2cnc(N)nc2N)cc(OC)c1`, the figures for the “Log 1/C” value in the series with L5178Y [1] and in the series on L5178Y [2] were 5.47 and 3.83, respectively. The corresponding values for `CCCCCCOc1cccc(Cc2cnc(N)nc2N)c1` are 5.3 and 5.16. As for `COCc1cccc(Cc2cnc(N)nc2N)c1`, the “Log 1/C” value came to 5.28 in the series with L5178Y [1] and 3.65 with L5178Y [2]. As to `Nc1ncc(Cc2ccccc2)c(N)n1`, the results for the “Log 1/C” value in the series on L5178Y [1] and in the series on L5178Y [2] were 5.24 and 3.88, respectively. For `COc1ccc(Cc2cnc(N)nc2N)cc1` the same measures were 5.1 and 3.52.

`COc1cccc(Cc2cnc(N)nc2N)c1`: the “Log 1/C” value in the series with L5178Y [1] worked out at 5.06; in the series with L5178Y [2] it was 3.63. The corresponding values for `Nc1ncc(Cc2ccc(Cl)cc2)c(N)n1` are 5.37 and 4.56. For `CCCCOCc1cccc(Cc2cnc(N)nc2N)c1` the same measures were 5.74 and 3.93. `NC(=O)COc1cccc(Cc2cnc(N)nc2N)c1`: the “Log 1/C” value was 3.14 with L5178Y [3] and 4.91 in the series on L5178Y [4]. For `CS(=O)(=O)Oc1cccc(Cc2cnc(N)nc2N)c1` the same measures were 3.34 and 5.28.

With `CN(C)c1ccc(Cc2cnc(N)nc2N)cc1`, the “Log 1/C” value is reported as 4.95 with L5178Y [1] and 4.02 in the series on L5178Y [2]. For `Nc1ccc(Cc2cnc(N)nc2N)cc1`, the “Log 1/C” value was 4.65 in the series on L5178Y [1] and 3.58 in the series on L5178Y [2].

For `Nc1ncc(Cc2ccc(F)cc2)c(N)n1`, the “Log 1/C” value with L5178Y [1] is listed as 5.48; with L5178Y [2], 3.9. As to `CC(=O)Nc1ccc(Cc2cnc(N)nc2N)cc1[N+](=O)[O-]`, the entries for the “Log 1/C” value with L5178Y [1] and in the series with L5178Y [2] were 5.11 and 3.2, respectively. On to `CCCCOc1ccc(Cc2cnc(N)nc2N)cc1`, for which the “Log 1/C” value in the series on L5178Y [1] is 5.37; with L5178Y [2] it was 4.83. Turning to `Nc1ncc(Cc2cccc(Cl)c2)c(N)n1`, the “Log 1/C” value in the series on L5178Y [1] is given as 5.39; with L5178Y [2], 3.85. One may read the logP as the decadic logarithm of the partition coefficient of the neutral form, usually between octanol and water. A low value points to a more hydrophilic compound. In turn, `CC1(C)N=C(N)N=C(N)N1c1ccc(CCCCc2ccc(S(=O)(=O)F)cc2Cl)c(Cl)c1` had a logP in series [5] of 2.4. Turning to `Nc1ncc(Cc2cccc(O)c2)c(N)n1`, the “Log 1/C” value with L5178Y [1] stood at 4.89; in the series with L5178Y [2] it was 3.09. For `Nc1ncc(Cc2cccc(OCc3ccccc3)c2)c(N)n1` the same measures were 5.91 and 4.7. For `Nc1ncc(Cc2ccc(O)c(O)c2)c(N)n1` the same measures were 5.06 and 4.94.

In the case of `COc1ccc(Cc2cnc(N)nc2N)cc1OC` [DIAVERIDINE], the results for the “Log 1/C” value in the series on L5178Y [1] and in the series on L5178Y [2] were 5.41 and 3.54, respectively. The corresponding values for `Nc1ncc(Cc2cccc(CO)c2)c(N)n1` are 4.97 and 2.98.

On to `COCCOc1ccc(Cc2cnc(N)nc2N)cc1OCCOC`, for which the “Log 1/C” value stood at 5.06 in the series with L5178Y [1] and 3.28 in the series with L5178Y [2].

The values above are taken from ChEMBL document CHEMBL1122051 (J Med Chem, 1982).
